Reference: ChEMBL document CHEMBL1153377, “8-Bromo-9-alkyl adenine derivatives as tools for developing new adenosine A2A and A2B receptors ligands” (Bioorg Med Chem, 2009)

What was measured:
Adenosine receptor A3 = target: T1, Adenosine receptor A3 (Homo sapiens, UniProt P0DMS8); experiment: Displacement of [3H]NECA from human adenosine A3 receptor expressed in CHO cells; assay type: cell-based
T1 sequence (P0DMS8 whole entry): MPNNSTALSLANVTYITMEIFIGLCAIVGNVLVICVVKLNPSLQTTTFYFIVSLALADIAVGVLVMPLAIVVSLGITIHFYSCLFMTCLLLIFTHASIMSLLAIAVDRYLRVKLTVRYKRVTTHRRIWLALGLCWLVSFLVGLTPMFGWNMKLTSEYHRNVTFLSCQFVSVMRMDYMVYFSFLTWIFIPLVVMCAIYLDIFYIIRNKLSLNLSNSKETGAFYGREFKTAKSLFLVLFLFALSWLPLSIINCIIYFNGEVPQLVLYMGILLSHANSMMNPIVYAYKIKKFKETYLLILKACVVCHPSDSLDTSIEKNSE
Method in brief: (§1)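 CHO cells stably expressing human receptor; membranes from a two-step spin (1000 g, then 100,000 g), resuspended in binding buffer, stored -80 °C. Competition with [3H]NECA at 30 nM (A2A) or 10 nM (A3); nonspecific binding defined with […]. Ki derived from competition experiments.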

Adenosine receptor A1 = target: T2, Adenosine receptor A1 (Homo sapiens, UniProt P30542); experiment: Displacement of [3H]CCPA from human adenosine A1 receptor expressed in CHO cells; assay type: cell-based
T2 sequence (P30542 whole entry): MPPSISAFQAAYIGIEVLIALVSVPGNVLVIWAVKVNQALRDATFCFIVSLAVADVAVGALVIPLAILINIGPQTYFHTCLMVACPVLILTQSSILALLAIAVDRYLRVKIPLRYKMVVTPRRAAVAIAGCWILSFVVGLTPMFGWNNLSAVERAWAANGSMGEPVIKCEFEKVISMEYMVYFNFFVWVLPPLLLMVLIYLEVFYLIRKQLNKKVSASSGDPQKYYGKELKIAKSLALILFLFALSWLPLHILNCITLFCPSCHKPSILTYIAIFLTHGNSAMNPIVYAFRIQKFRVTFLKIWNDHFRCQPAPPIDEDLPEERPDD
Method in brief: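 Membranes from CHO cells stably expressing human A1 receptor (1000 g spin to clear nuclei, then 100,000 g pellet, stored -80 °C in binding buffer). Competition binding with 1 nM [3H]CCPA; nonspecific binding defined with 1 mM theophylline. Ki calculated from competition curves.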

Adenosine receptor A2a = Adenosine receptor A2a (Homo sapiens, UniProt P29274); experiment: Displacement of [3H]NECA from human adenosine A2A receptor expressed in CHO cells; assay type: cell-based; method in brief: as §1
Adenosine receptor A2a, sequence (P29274 whole entry): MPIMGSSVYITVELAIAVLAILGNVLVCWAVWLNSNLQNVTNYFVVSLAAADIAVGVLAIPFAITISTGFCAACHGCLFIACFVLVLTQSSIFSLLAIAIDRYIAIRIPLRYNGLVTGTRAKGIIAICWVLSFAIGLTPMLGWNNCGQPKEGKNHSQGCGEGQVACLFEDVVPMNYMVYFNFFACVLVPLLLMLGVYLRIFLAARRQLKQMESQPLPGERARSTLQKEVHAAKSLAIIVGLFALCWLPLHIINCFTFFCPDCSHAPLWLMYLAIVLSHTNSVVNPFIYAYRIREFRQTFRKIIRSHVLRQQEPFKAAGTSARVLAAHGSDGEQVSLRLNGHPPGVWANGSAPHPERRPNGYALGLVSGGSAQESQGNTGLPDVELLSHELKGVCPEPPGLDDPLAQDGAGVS

Adenosine receptor A2b = target: T3, Adenosine receptor A2b (Homo sapiens, UniProt P29275); experiment: Antagonist activity at human adenosine A2B receptor expressed in CHO cells assessed as inhibition of NECA-stimulated adenylyl cyclase activity; assay type: functional, cell-based
T3 sequence (P29275 whole entry): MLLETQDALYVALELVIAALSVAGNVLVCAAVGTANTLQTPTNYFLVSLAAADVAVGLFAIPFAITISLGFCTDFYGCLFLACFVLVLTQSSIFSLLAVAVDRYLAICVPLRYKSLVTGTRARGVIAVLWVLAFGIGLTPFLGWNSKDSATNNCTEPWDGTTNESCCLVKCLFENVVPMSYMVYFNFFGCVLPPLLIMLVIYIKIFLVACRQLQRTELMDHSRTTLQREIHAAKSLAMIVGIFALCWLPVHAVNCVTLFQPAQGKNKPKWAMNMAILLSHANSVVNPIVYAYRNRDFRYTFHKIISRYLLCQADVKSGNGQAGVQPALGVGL
Method in brief: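 Membranes from CHO cells stably transfected with human A2B receptor, prepared by a single high-speed centrifugation of the homogenate, resuspended in 50 mM Tris/HCl pH 7.4 and used at once. Inhibition of NECA-stimulated adenylyl cyclase activity measured; IC50 converted to Ki by Cheng-Prusoff equation.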

Compound	Ki (Adenosine receptor A3) [µM]	Ki (Adenosine receptor A1) [µM]	Ki (Adenosine receptor A2a) [µM]	Ki (Adenosine receptor A2b) [µM]
Nc1ncnc2c1nc(Br)n2CCO	> 100	1.5	0.62	2.8
Nc1ncnc2c1ncn2C1CCCCC1	> 100	> 100	> 100	> 30
Cn1cnc2ncnc(N)c21	> 100	> 100	> 100	> 30
Nc1ncnc2c1ncn2C1CC1	> 100	> 100	2.3	> 30
Nc1ncnc2c1ncn2Cc1ccccc1 [9-BENZYL-9H-ADENINE]	> 100	> 100	8.5	> 30
Nc1ncnc2ncn(CC(O)CO)c12 (stereo not given)	> 100	> 100	> 100	> 30
Nc1ncnc2ncn(CCCO)c12	> 100	> 100	> 100	> 30
Cn1cnc2c(N)ncnc21	> 100	12	–	> 30
Nc1ncnc2c1nc(Br)n2C1CCCCC1	11	4.6	15	> 30
Nc1ncnc2c1nc(Br)n2Cc1ccccc1	≥ 100	6.7	6.1	> 30
CC(C)n1c(Br)nc2c(N)ncnc21	15	0.83	0.074	1.1
C=CCCn1c(Br)nc2c(N)ncnc21	> 100	4.9	1.6	> 30
Nc1ncnc2c1ncn2CCCO	> 100	> 100	3.9	> 30
CC(C)n1cnc2c(N)ncnc21	> 100	4.3	4.1	16
CCC(C)n1cnc2ncnc(N)c21 (stereo not given)	> 100	> 100	> 100	> 30
Nc1ncnc2ncn(CCO)c12	> 100	> 100	> 100	> 30
Nc1ncnc2c1ncn2CCO	> 100	29	11	> 30
CCCn1cnc2ncnc(N)c21	> 100	> 100	18	> 30
Nc1ncnc2c1ncn2C1CCC1	33	8.7	4.8	17
CC(C)n1cnc2ncnc(N)c21	> 100	20	12	> 30

The remaining lines, values ahead:

Ki (Adenosine receptor A3) [µM]	Ki (Adenosine receptor A1) [µM]	Ki (Adenosine receptor A2a) [µM]	Ki (Adenosine receptor A2b) [µM]	Compound
> 100	> 100	> 100	> 30	CC(C)Cn1cnc2ncnc(N)c21
> 100	34	16	19	CCC(C)n1cnc2c(N)ncnc21 (stereo not given)
15	3.1	0.39	1.2	CCC(C)n1c(Br)nc2c(N)ncnc21 (stereo not given)
3.2	1	0.085	5.1	Nc1ncnc2c1nc(Br)n2CCCO
≥ 100	16	4	7.1	Nc1ncnc2c1nc(Br)n2CC(O)CO (stereo not given)
20	8.4	0.73	4.6	C=CCn1c(Br)nc2c(N)ncnc21
28	0.28	0.052	0.84	CCn1c(Br)nc2c(N)ncnc21
> 100	0.57	0.12	0.72	Cn1c(Br)nc2c(N)ncnc21
> 30	12	4.9	> 30	Nc1ncnc2c1nc(Br)n2CCc1ccccc1
> 100	> 100	> 100	> 30	CC(C)Cn1cnc2c(N)ncnc21
> 100	> 100	8.5	> 30	Nc1ncnc2c1ncn2C[C@H](O)CO [(S)-DHPA]
13	10	1.8	> 30	Nc1ncnc2c1ncn2C1CCCC1
> 100	7.4	2.2	> 30	CCn1cnc2c(N)ncnc21
15	4.9	6	4.2	CC(C)Cn1c(Br)nc2c(N)ncnc21
4.2	1	1.9	0.86	Nc1ncnc2c1nc(Br)n2C1CCCC1
> 100	> 100	8.5	> 30	C=CCCn1cnc2c(N)ncnc21
> 100	> 100	7.8	> 30	CCCCn1cnc2c(N)ncnc21
> 100	> 100	> 100	> 30	Nc1ncnc2c1nc(Br)n2C1CCCCCC1
6.2	2.2	0.66	4.1	Nc1ncnc2c1nc(Br)n2C1CCC1
> 100	> 100	11	> 30	Nc1ncnc2c1ncn2C1CCCCCC1
> 10	33	3.2	> 30	Nc1ncnc2nc(Br)[nH]c12
> 100	> 100	9.6	> 30	Nc1ncnc2c1ncn2CCc1ccccc1
> 100	3.2	0.73	5.6	CCCCn1c(Br)nc2c(N)ncnc21
≥ 100	1.1	0.3	0.2	CCCn1c(Br)nc2c(N)ncnc21
≥ 100	2.9	1.1	0.64	CC(O)Cn1c(Br)nc2c(N)ncnc21 (stereo not given)
> 100	> 100	30	> 30	CCn1cnc2ncnc(N)c21
≥ 100	9.4	9.6	1.7	CCCn1cnc2c(N)ncnc21
> 100	> 100	> 100	> 30	CC(O)Cn1cnc2ncnc(N)c21 (stereo not given)
> 100	29	3.1	> 30	CC(O)Cn1cnc2c(N)ncnc21 (stereo not given)
